Assay results from ChEMBL document CHEMBL4118021, “Studies of TAK1-centered polypharmacology with novel covalent TAK1 inhibitors” (Bioorg Med Chem, 2017).
Calls of active or inactive are those of the source. No cut-off for these calls is given here.

What was measured:
[1] = molecular target: Mitogen-activated protein kinase kinase kinase 11 (Homo sapiens) (UniProt Q16584); assay: Inhibition of MLK3 in human SKCO1 cells at 1 uM after 4 hrs using biotin labeled DLKSNNILLLQPIESDDMEHK probe by mass-spectrometric analysis relative to control; type: cell-based
[2] = molecular target: 14-3-3 protein gamma (Homo sapiens) (UniProt P61981); assay: Binding affinity to YWHAG in human NCI-H23 cells at 1 uM by mass spectrometry based pull down assay; type: cell-based
[3] = molecular target: T1, 80S Ribosome (Homo sapiens) (UniProt P08865+P42677+P62753+P15880+P23396+P61247+P62701+P22090+P46782+P62081+P62241+P46781+P46783+P62280+P25398+P62277+P62263+P62841+P62244+P62249+P08708+P62269+P39019+P60866+P63220+P62266+P62847+P62851+P62854+P62979+P62857+P62273+P62861+P39023+P36578+P46777+Q02878+P18124+P62424+P62917+P32969+P27635+P62906+P62913+P30050+P26373+P40429+P50914+P61313+P18621+Q07020+Q02543+P84098+P46778+P35268+P62829+P62750+P83731+P61254+P61353+P46776+P46779+P47914+P62888+P62899+P62910+P49207+P42766+P18077+Q9Y3U8+P83881+P61927+P61513+P63173+P62891+P62945+P05388+P05386); assay: Binding affinity to RPS5 in human NCI-H23 cells at 1 uM by mass spectrometry based pull down assay; type: cell-based
[4] = molecular target: T1, 80S Ribosome (Homo sapiens); assay: Binding affinity to RPL28 in human NCI-H23 cells at 1 uM by mass spectrometry based pull down assay; type: cell-based
[5] = molecular target: E3 ubiquitin-protein ligase UBR4 (Homo sapiens) (UniProt Q5T4S7); assay: Binding affinity to UBR4 in human NCI-H23 cells at 1 uM by mass spectrometry based pull down assay; type: cell-based
[6] = molecular target: Protein transport protein Sec16A (Homo sapiens) (UniProt O15027); assay: Binding affinity to SEC16A in human NCI-H23 cells at 1 uM by mass spectrometry based pull down assay; type: cell-based
[7] = molecular target: Dihydropyrimidinase-related protein 2 (Homo sapiens) (UniProt Q16555); assay: Binding affinity to DPYSL2 in human NCI-H23 cells at 1 uM by mass spectrometry based pull down assay; type: cell-based
[8] = molecular target: Acidic leucine-rich nuclear phosphoprotein 32 family member A (Homo sapiens) (UniProt P39687); assay: Binding affinity to ANP32A in human NCI-H23 cells at 1 uM by mass spectrometry based pull down assay; type: cell-based
[9] = molecular target: Cyclin-dependent kinase 5 (Homo sapiens) (UniProt Q00535); assay: Binding affinity to CDK5 in human NCI-H23 cells at 1 uM by mass spectrometry based pull down assay; type: cell-based
[10] = molecular target: Aurora kinase B (Homo sapiens) (UniProt Q96GD4); assay: Binding affinity to AURKB in human NCI-H23 cells at 1 uM by mass spectrometry based pull down assay; type: cell-based
[11] = molecular target: Cyclin-dependent kinase 4 (Homo sapiens) (UniProt P11802); assay: Binding affinity to CDK4 in human NCI-H23 cells at 1 uM by mass spectrometry based pull down assay; type: cell-based
[12] = molecular target: Glutamate--cysteine ligase regulatory subunit (Homo sapiens) (UniProt P48507); assay: Binding affinity to GCLM in human NCI-H358 cells at 1 uM by mass spectrometry based pull down assay; type: cell-based
[13] = molecular target: Phosphoinositide 3-kinase regulatory subunit 4 (Homo sapiens) (UniProt Q99570); assay: Binding affinity to PIK3R4 in human NCI-H358 cells at 1 uM by mass spectrometry based pull down assay; type: cell-based
[14] = molecular target: Glucose-6-phosphate isomerase (Homo sapiens) (UniProt P06744); assay: Binding affinity to GPI in human NCI-H358 cells at 1 uM by mass spectrometry based pull down assay; type: cell-based
[15] = molecular target: Sequestosome-1 (Homo sapiens) (UniProt Q13501); assay: Binding affinity to SQSTM1 in human NCI-H358 cells at 1 uM by mass spectrometry based pull down assay; type: cell-based
[16] = molecular target: Very-long-chain 3-oxoacyl-CoA reductase (Homo sapiens) (UniProt Q53GQ0); assay: Binding affinity to HSD17B12 in human NCI-H358 cells at 1 uM by mass spectrometry based pull down assay; type: cell-based
[17] = molecular target: Tight junction protein 1 (Homo sapiens) (UniProt Q07157); assay: Binding affinity to TJP1 in human NCI-H358 cells at 1 uM by mass spectrometry based pull down assay; type: cell-based
[18] = molecular target: Mitochondrial import inner membrane translocase subunit TIM50 (Homo sapiens) (UniProt Q3ZCQ8); assay: Binding affinity to TIMM50 in human NCI-H358 cells at 1 uM by mass spectrometry based pull down assay; type: cell-based
[19] = molecular target: Serine/threonine-protein kinase Nek1 (Homo sapiens) (UniProt Q96PY6); assay: Inhibition of NEK1 in human SKCO1 cells at 1 uM after 4 hrs using biotin labeled DIKSQNIFLTK probe by mass-spectrometric analysis relative to control; type: cell-based
[20] = molecular target: T2, Mitogen-activated protein kinase kinase kinase 7 (Homo sapiens) (UniProt O43318); assay: Inhibition of TAK1 in RA patient-derived synovial fibroblasts assessed as inhibition of IL-1alpha-induced cytokine secretion at 3 uM preincubated for 3 hrs followed by IL-1alpha stimulation measured after 18 hrs by sandwich immunoassay
T2 sequence (whole entry): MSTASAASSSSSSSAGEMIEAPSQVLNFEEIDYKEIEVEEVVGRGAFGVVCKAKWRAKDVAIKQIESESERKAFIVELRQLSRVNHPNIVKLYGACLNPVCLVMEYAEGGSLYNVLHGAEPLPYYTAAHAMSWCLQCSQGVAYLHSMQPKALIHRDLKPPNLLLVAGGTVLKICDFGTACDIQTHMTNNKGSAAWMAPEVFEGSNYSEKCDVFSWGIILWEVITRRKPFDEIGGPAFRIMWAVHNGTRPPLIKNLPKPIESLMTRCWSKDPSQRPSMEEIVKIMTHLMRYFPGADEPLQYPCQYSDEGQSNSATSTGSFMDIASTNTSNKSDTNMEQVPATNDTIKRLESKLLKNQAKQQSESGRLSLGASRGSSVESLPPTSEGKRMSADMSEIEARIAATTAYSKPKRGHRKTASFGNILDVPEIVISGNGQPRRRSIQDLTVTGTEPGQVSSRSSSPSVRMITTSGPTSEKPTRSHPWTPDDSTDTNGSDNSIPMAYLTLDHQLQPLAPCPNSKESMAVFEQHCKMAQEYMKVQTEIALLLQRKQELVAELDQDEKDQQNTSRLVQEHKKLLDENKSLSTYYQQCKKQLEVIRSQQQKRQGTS
Summary of the method: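 Primary RA synovial fibroblasts (donor RA2159) seeded 1000 cells/well and grown ~24 h at 37 °C, 5% CO2. Starved overnight in basal medium, then ~4 h in basal medium with 0.1% BSA. Two adjacent wells pooled per replicate, in biological duplicate. Supernatants diluted 1:3 and run on Luminex 27-plex/21-plex sandwich immunoassays for 48 analytes, with spiked-ligand and mock-supernatant background controls.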

Chain of E3 ubiquitin-protein ligase UBR4 (Homo sapiens) (Q5T4S7 whole entry): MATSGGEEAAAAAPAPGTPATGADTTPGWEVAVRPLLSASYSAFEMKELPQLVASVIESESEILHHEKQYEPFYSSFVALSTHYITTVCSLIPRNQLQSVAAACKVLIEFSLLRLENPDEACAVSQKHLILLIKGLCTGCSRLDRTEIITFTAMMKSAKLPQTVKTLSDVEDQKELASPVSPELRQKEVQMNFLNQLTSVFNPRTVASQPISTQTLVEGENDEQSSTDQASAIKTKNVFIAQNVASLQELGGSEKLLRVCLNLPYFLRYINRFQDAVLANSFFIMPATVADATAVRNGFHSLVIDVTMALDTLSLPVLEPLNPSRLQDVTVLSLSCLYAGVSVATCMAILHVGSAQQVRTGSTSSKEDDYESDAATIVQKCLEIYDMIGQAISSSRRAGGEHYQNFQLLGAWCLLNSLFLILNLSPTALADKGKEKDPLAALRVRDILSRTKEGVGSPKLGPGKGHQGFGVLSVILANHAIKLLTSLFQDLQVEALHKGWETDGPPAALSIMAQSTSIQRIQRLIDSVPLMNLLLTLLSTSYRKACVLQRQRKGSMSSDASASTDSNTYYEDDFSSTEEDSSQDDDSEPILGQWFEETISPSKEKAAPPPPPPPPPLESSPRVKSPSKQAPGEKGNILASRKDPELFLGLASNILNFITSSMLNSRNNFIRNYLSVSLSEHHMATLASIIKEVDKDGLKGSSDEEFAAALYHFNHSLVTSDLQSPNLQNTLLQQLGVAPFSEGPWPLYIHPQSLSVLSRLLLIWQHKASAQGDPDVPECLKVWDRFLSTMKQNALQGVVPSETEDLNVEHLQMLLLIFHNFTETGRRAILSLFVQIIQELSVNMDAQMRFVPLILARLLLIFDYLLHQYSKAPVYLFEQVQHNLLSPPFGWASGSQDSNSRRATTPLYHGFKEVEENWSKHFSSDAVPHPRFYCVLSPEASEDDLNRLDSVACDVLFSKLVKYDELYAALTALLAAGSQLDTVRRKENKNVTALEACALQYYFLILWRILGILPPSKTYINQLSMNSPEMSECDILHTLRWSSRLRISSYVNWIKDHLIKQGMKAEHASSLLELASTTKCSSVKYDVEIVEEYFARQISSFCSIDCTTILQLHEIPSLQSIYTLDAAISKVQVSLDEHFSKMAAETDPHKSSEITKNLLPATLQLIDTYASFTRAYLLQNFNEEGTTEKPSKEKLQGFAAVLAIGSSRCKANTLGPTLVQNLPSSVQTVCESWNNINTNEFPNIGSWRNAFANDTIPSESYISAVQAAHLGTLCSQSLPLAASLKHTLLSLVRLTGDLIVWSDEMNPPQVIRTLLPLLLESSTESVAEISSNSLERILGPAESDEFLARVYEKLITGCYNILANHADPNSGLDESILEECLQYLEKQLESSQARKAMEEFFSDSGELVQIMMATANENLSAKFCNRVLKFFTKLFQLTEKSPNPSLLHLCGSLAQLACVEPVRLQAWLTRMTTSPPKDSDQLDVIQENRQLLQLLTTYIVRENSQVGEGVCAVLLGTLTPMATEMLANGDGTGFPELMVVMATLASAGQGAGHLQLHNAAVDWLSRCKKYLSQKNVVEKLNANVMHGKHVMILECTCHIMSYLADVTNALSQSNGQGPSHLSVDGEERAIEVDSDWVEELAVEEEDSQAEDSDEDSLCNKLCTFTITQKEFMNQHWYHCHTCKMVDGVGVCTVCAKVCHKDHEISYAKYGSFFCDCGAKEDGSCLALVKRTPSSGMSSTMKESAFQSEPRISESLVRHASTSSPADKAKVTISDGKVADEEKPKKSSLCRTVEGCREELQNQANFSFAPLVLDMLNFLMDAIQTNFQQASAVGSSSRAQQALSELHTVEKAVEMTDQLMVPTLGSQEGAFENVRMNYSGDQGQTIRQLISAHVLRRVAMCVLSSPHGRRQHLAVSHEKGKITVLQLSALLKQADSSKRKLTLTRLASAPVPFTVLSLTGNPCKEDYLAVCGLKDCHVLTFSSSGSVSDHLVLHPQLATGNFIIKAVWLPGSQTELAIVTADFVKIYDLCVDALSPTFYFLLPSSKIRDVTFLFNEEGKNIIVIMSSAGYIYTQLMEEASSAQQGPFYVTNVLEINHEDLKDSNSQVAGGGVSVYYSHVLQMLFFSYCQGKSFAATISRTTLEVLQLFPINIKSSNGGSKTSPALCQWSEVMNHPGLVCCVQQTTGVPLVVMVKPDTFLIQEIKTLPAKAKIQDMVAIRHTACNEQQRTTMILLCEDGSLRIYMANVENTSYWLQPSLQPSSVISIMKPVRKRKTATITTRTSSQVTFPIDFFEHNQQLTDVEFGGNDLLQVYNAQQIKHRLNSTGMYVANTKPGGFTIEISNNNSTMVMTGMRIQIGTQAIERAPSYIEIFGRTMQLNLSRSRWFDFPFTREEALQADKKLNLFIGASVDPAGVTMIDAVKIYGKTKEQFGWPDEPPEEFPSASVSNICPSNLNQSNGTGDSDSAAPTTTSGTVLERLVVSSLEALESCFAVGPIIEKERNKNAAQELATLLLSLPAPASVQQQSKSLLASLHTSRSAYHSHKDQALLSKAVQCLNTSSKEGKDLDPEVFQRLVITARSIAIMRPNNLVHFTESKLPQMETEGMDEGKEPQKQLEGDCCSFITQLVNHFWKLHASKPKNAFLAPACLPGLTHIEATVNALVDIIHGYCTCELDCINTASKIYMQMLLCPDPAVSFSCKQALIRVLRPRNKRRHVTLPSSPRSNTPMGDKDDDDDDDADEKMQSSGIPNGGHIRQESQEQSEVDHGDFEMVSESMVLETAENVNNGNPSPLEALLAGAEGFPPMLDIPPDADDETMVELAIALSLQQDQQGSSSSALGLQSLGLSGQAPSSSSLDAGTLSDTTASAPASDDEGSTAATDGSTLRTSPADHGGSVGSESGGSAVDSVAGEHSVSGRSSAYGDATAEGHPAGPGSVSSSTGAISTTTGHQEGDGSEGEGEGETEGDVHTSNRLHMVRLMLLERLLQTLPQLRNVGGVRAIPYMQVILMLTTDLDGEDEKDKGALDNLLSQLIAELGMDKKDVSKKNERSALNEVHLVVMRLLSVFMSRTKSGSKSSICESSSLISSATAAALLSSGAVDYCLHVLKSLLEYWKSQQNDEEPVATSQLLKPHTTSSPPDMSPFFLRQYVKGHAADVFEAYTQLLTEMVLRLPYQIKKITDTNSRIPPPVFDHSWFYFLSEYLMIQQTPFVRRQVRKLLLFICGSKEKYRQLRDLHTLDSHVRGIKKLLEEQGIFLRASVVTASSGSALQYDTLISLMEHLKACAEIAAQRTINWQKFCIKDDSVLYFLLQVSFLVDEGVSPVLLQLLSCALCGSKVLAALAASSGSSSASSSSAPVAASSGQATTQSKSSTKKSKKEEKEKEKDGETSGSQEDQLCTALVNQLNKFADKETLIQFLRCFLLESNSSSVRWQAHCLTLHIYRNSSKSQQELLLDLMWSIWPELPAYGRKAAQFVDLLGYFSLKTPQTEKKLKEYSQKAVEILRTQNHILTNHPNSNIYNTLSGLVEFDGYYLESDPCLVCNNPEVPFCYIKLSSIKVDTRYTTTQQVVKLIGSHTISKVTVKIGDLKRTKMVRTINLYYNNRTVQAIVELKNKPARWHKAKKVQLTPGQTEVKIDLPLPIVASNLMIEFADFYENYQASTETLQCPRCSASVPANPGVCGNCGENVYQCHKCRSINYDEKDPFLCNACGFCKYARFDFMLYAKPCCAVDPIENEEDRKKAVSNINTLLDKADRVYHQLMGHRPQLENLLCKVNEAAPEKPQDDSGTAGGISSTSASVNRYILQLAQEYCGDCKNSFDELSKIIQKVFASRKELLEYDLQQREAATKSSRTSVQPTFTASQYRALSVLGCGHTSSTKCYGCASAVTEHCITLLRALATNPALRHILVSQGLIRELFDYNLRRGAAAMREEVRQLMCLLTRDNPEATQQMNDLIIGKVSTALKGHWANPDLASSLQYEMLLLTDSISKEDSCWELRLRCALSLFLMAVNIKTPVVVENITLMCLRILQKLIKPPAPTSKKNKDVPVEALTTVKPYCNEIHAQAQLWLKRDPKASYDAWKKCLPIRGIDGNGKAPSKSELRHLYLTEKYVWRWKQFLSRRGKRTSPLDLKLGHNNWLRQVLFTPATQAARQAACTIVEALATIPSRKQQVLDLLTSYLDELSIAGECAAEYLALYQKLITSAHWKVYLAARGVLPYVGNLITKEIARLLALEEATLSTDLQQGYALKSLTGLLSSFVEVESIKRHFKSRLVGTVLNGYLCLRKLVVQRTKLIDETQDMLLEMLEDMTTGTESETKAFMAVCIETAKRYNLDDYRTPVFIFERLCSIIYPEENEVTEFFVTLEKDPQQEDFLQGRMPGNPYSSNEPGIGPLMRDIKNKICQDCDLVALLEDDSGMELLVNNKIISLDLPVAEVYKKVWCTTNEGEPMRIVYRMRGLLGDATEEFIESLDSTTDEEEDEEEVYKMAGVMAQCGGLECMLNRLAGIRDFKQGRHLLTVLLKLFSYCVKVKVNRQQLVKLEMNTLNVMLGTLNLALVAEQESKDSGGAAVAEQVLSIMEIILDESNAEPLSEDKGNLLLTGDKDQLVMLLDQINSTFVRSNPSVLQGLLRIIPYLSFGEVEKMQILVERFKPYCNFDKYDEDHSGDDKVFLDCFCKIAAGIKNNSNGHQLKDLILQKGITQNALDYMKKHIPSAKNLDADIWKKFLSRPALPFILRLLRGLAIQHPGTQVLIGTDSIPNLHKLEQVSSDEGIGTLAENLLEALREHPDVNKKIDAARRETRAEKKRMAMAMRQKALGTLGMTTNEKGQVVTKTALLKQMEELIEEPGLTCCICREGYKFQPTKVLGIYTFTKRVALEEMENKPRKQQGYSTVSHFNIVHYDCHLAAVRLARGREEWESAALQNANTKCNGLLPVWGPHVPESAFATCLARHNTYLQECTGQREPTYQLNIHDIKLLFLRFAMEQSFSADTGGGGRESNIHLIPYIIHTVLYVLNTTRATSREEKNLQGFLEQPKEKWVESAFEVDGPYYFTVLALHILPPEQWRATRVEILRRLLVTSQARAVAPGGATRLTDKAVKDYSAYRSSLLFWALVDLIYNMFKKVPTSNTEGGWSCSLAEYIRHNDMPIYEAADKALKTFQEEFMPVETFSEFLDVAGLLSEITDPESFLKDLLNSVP

In the case of `COc1cc(O)c2c(c1)/C=C/C[C@H](O)[C@H](O)C(=O)/C=C\C[C@H](C)OC2=O`, the inhibition [1] is reported as -1.7%.

`C=CC(=O)Nc1ccccc1Nc1nc(Nc2ccc(N3CCN(CCOCCOCCOCCNC(=O)CCCC[C@@H]4SC[C@@H]5NC(=O)N[C@@H]54)CC3)cc2)ncc1Cl` was tested, and the Activity [2] was “Active”, the Activity [3] was “Active” and the Activity [4] was “Active”. For the same molecule, the Activity [5] was “Active”, the Activity [6] was “Active” and the Activity [7] was “Active”. The Activity [8] was “Active”, the Activity [9] was “Active” and the Activity [10] was “Active”. The Activity [11] was “Active”, the Activity [12] was “Active” and the Activity [13] was “Active”. For the same molecule, the Activity [14] was “Active”, the Activity [15] was “Active” and the Activity [16] was “Active”. The Activity [17] was “Active” and the Activity [18] was “Active”.

For `C=CC(=O)Nc1ccccc1Oc1nc(Nc2cnn(CCOC)c2)ncc1Cl`, the inhibition [19] was -7.4% and the inhibition [20] was “Active”.
